Laboratory results published in ChEMBL document CHEMBL1147872, “Syntheses of new tetrasubstituted thiophenes as novel anti-inflammatory agents” (Eur J Med Chem, 2007).
In brackets after ≈: the same amount, converted by molar mass. Activity calls are given as the source filed them. The calls are words filed in the database; no cut-off is given here.

Assays:
Type in all cases: functional
Rattus norvegicus [1] = assay: Antiinflammatory activity in Albino rat assessed as protection against carrageenan-induced hind paw oedema at 100 mg/kg, po after 3 hrs
In short: (§1)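 Rats (150–250 g, either sex) were fasted 18 h and grouped in sixes. Compounds or standards were given orally as a suspension in 5% DMSO. After 1 h, 0.1 ml of 1% carrageenin was injected subplantar into the right hind paw. Paw volume was read by mercury plethysmometer at once and at 3 h. % protection = 100(1−Vt/Vc) versus vehicle.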

[2] = Antioxidant activity assessed as nitric oxide radical scavenging activity at 0.1 ug/ml after 150 mins
In short: (§2)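 Sodium nitroprusside (10 mmol) in PBS at physiological pH was incubated with sample at 25 °C for 150 min in a 3 ml reaction. Aliquots taken every 30 min were mixed 1:1 with Griess reagent (1% sulphanilamide, 0.1% naphthylethylenediamine in 2% H3PO4), and absorbance was read at 546 nm. Runs were done in triplicate, and % scavenging was calculated against the blank.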

[3] = Antioxidant activity assessed as nitric oxide radical scavenging activity at 0.2 ug/ml after 150 mins; in short: as §2
[4] = Antioxidant activity assessed as nitric oxide radical scavenging activity at 0.4 ug/ml after 150 mins; in short: as §2
[5] = Antioxidant activity assessed as nitric oxide radical scavenging activity at 0.6 ug/ml after 150 mins; in short: as §2
[6] = Antioxidant activity assessed as nitric oxide radical scavenging activity at 0.8 ug/ml after 150 mins; in short: as §2
[7] = Antioxidant activity assessed as nitric oxide radical scavenging activity at 1.0 ug/ml after 150 mins; in short: as §2
[8] = Antioxidant activity assessed as nitric oxide radical scavenging activity at 1.2 ug/ml after 150 mins; in short: as §2
[9] = Inhibition of nitric oxide radical scavenging activity; in short: as §2
Mus musculus = assay: Analgesic activity in Albino mouse assessed as protection against acetic acid-induced writhing at 10 mg/kg, ip within 30 mins; settings: route intraperitoneal
In short: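 Mice (20–25 g, either sex) starved 16 h, six per group, given 10 mg/kg i.p.; vehicle control received 1% DMSO at 0.5 ml/100 g. After 1 h, 0.1 ml of 3% acetic acid was given. Writhes were counted over 30 min, and the group mean was expressed as % inhibition versus control. Student's t-test was used.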

Rattus norvegicus [10] = assay: Antiinflammatory activity in Albino rat assessed as protection against carrageenan-induced hind paw oedema at 10 mg/kg, po after 3 hrs; in short: as §1
Rattus norvegicus [11] = assay: Antiinflammatory activity in Albino rat assessed as protection against carrageenan-induced hind paw oedema at 20 mg/kg, po after 3 hrs; in short: as §1
Rattus norvegicus [12] = assay: Antiinflammatory activity in Albino rat assessed as protection against carrageenan-induced hind paw oedema at 40 mg/kg, po after 3 hrs; in short: as §1
[13] = Antioxidant activity assessed as nitric oxide radical scavenging activity at 5 ug/ml after 150 mins; in short: as §2
[14] = Antioxidant activity assessed as nitric oxide radical scavenging activity at 10 ug/ml after 150 mins; in short: as §2
[15] = Antioxidant activity assessed as nitric oxide radical scavenging activity at 15 ug/ml after 150 mins; in short: as §2
[16] = Antioxidant activity assessed as nitric oxide radical scavenging activity at 20 ug/ml after 150 mins; in short: as §2
[17] = Antioxidant activity assessed as nitric oxide radical scavenging activity at 25 ug/ml after 150 mins; in short: as §2
[18] = Antioxidant activity assessed as nitric oxide radical scavenging activity at 30 ug/ml after 150 mins; in short: as §2
[19] = Antioxidant activity assessed as nitric oxide radical scavenging activity at 35 ug/ml after 150 mins; in short: as §2

SMILES | IC50 [9] | Activity (Mus musculus) | Activity (Rattus norvegicus [10]) | Activity (Rattus norvegicus [11]) | Activity (Rattus norvegicus [12]) | Activity [13] | Activity [14] | Activity [15] | Activity [16] | Activity [17] | Activity [18] | Activity [19] | Activity [9] | other results
Cc1cccc(Nc2ccccc2C(=O)O)c1C [MEFENAMIC ACID] |  |  |  |  |  |  |  |  |  |  |  |  |  | Activity (Rattus norvegicus [1]): 39%
O=C1O[C@H]([C@@H](O)CO)C(O)=C1O [ASCORBIC ACID] | 0.52 µg/mL (≈ 2.95 µM) |  |  |  |  |  |  |  |  |  |  |  |  | Activity [2]: 2.98%; Activity [3]: 11.5%; Activity [4]: 29.5%; Activity [5]: 39.3%; Activity [6]: 41.6%; Activity [7]: 58.3%; Activity [8]: 70.2%
COC(=O)c1c(Nc2ccc(C)cc2)sc(C(=O)c2ccc(C)cc2)c1C |  | 22% | 32% | 36% | 37% | inactive | inactive | inactive | inactive | inactive | inactive | inactive | inactive | 
COc1ccc(C(=O)c2sc(Nc3ccc(C)cc3)c(C(=O)O)c2C)cc1 |  | 26% | 56% | 63% | 62% | inactive | inactive | inactive | inactive | inactive | inactive | inactive | inactive | 
COC(=O)c1c(Nc2ccccc2)sc(C(=O)c2ccc(C)cc2)c1C | 171.43 µg/mL (≈ 469 µM) | 27% | 43% | 49% | 53% | 2.08% | 3.16% | 4.59% | 6.06% | 8.16% | 9.35% | 10.2% |  | 
COc1ccc(C(=O)c2sc(Nc3ccc(Cl)cc3)c(C(=O)O)c2C)cc1 |  | 30% | 49% | 49% | 43% | inactive | inactive | inactive | inactive | inactive | inactive | inactive | inactive | 
